Measurements from ChEMBL document CHEMBL1123732, “Flavones. 1. Synthesis and antihypertensive activity of (3-phenylflavonoxy)propanolamines without beta-adrenoceptor antagonism” (J Med Chem, 1987).
Active and inactive are the calls of the source. The rule behind the calls is not given here.

Key:
Rattus norvegicus [1] = test: Percentage of fall in systolic blood pressure (SBP) at the following hours after dosing at 75 mg/kg (po) at 24 hr in spontaneously hypertensive rats(SHR); NS means not significant; assay type: functional, organism-based; design: dose 75 mg/kg; conditions: Artery
Procedure, shortened: (§1)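 Male spontaneously hypertensive rats (Wistar-Kyoto strain), unanesthetized, dosed orally; systolic pressure measured by indirect tail cuff. Before each reading, rats warmed at 35-37 °C for 15-20 min to dilate the caudal artery. Five rats per treatment group; result is percentage fall in systolic pressure versus untreated control. Significance tested against control.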

Rattus norvegicus [2] = test: Percentage of fall in systolic blood pressure (SBP) at the following hours after dosing at 75 mg/kg (po) at 7.5 hr in spontaneously hypertensive rats(SHR); assay type: functional, Artery; procedure, shortened: as §1
Rattus norvegicus [3] = test: […] systolic blood pressure (SBP) for compound-treated group relative to the value for untreated control at 75 mg/kg dose (po) in spontaneously hypertensive rats(SHR); assay type: functional, Artery; procedure, shortened: as §1
Adrenergic receptor beta [4] = biological target: T1, Adrenergic receptor beta (Rattus norvegicus, UniProt P18090+P10608+P26255); test: Evaluated for beta-receptor affinity, determined in rat brain membrane fraction with [3H]- dihydroalprenolol; assay type: cell membranes
Procedure, shortened: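 Rat brain with cerebellum removed, homogenized in ice-cold 50 mM Tris-HCl pH 8.0 and spun at 50000g for 15 min, pellet washed once more the same way. Binding used 0.4-0.6 mg protein, 1 nM [3H]dihydroalprenolol, 50 mM Tris pH 8.0, and 5-10 competitor concentrations. IC50 read visually from a semilog plot; Ki from Cheng-Prusoff with KD approximately 1 nM.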

Rattus norvegicus [5] = test: Percentage of fall in systolic blood pressure (SBP) at the following hours after dosing at 75 mg/kg (po) at 2 hr in spontaneously hypertensive rats(SHR); NS means not significant; assay type: functional, organism-based; design: dose 75 mg/kg; conditions: Artery; procedure, shortened: as §1
Rattus norvegicus [6] = test: Percentage of fall in systolic blood pressure (SBP) at the following hours after dosing at 75 mg/kg (po) at 5 hr in spontaneously hypertensive rats(SHR); NS means not significant; assay type: functional, organism-based; design: dose 75 mg/kg; conditions: Artery; procedure, shortened: as §1
Rattus norvegicus [7] = test: Percentage of fall in systolic blood pressure (SBP) at the following hours after dosing at 75 mg/kg (po) at 7.5 hr in spontaneously hypertensive rats(SHR); NS means not significant; assay type: functional, organism-based; design: dose 75 mg/kg; conditions: Artery; procedure, shortened: as §1
Rattus norvegicus [8] = test: Percentage of fall in systolic blood pressure (SBP) at the following hours after dosing at 75 mg/kg (po) at 24 hr in spontaneously hypertensive rats(SHR); assay type: functional, Artery; procedure, shortened: as §1
Rattus norvegicus [9] = test: Percentage of fall in systolic blood pressure (SBP) at the following hours after dosing at 75 mg/kg (po) at 5 hr in spontaneously hypertensive rats(SHR); assay type: functional, Artery; procedure, shortened: as §1
Rattus norvegicus [10] = test: Percentage of fall in systolic blood pressure (SBP) at the following hours after dosing at 17 mg/kg (po) at 24 hr in spontaneously hypertensive rats(SHR);NS means not significant; assay type: functional, organism-based; design: dose 17 mg/kg; conditions: Artery; procedure, shortened: as §1
Rattus norvegicus [11] = test: Percentage of fall in systolic blood pressure (SBP) at the following hours after dosing at 8 mg/kg (po) at 5 hr in spontaneously hypertensive rats(SHR);NS means not significant; assay type: functional, organism-based; design: dose 8 mg/kg; conditions: Artery; procedure, shortened: as §1
Rattus norvegicus [12] = test: Percentage of fall in systolic blood pressure (SBP) at the following hours after dosing at 8 mg/kg (po) at 7.5 hr in spontaneously hypertensive rats(SHR); assay type: functional, Artery; procedure, shortened: as §1
Rattus norvegicus [13] = test: […] systolic blood pressure (SBP) for compound-treated group relative to the value for untreated control at 8 mg/kg dose (po) in spontaneously hypertensive rats(SHR); assay type: functional, Artery; procedure, shortened: as §1
Rattus norvegicus [14] = test: Percentage of fall in systolic blood pressure (SBP) at the following hours after dosing at 8 mg/kg (po) at 2 hr in spontaneously hypertensive rats(SHR); assay type: functional, Artery; procedure, shortened: as §1
Rattus norvegicus [15] = test: Percentage of fall in systolic blood pressure (SBP) at the following hours after dosing at 17 mg/kg (po) at 2 hr in spontaneously hypertensive rats(SHR); assay type: functional, Artery; procedure, shortened: as §1
Rattus norvegicus [16] = test: Percentage of fall in systolic blood pressure (SBP) at the following hours after dosing at 17 mg/kg (po) at 7.5 hr in spontaneously hypertensive rats(SHR); assay type: functional, Artery; procedure, shortened: as §1
Rattus norvegicus [17] = test: Percentage of fall in systolic blood pressure (SBP) at the following hours after dosing at 17 mg/kg (po) at 5 hr in spontaneously hypertensive rats(SHR); assay type: functional, Artery; procedure, shortened: as §1
Rattus norvegicus [18] = test: Evaluated for the percentage inhibition of the depressor response of isoproterenol (0.25 mg/kg, iv) in spontaneously hypertensive rats at 150 mg/kg perorally; NI means no inhibition at 10 mg/kg, iv; assay type: functional, organism-based
Procedure, shortened: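 Male SHR, three per group, dosed orally 150 mg/kg as suspension in 4% Clearjel. At 4 h, anesthetized with sodium pentobarbital (45 mg/kg, ip); femoral artery and vein cannulated; arterial pressure monitored continuously. Isoproterenol given iv in 0.1 mL saline; depressor response compared with Clearjel vehicle-treated rats as percentage inhibition.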

Rattus norvegicus [19] = test: […] systolic blood pressure (SBP) for compound-treated group relative to the value for untreated control at 17 mg/kg dose (po) in spontaneously hypertensive rats(SHR); assay type: functional, Artery; procedure, shortened: as §1
Rattus norvegicus [20] = test: Percentage of fall in systolic blood pressure (SBP) at the following hours after dosing at 8 mg/kg (po) at 24 hr in spontaneously hypertensive rats(SHR);NS means not significant; assay type: functional, organism-based; design: dose 8 mg/kg; conditions: Artery; procedure, shortened: as §1
Rattus norvegicus [21] = test: Percentage of fall in systolic blood pressure (SBP) after dosing at 17 mg/kg (po) at 24 hr in spontaneously hypertensive rats(SHR); assay type: functional, Artery; procedure, shortened: as §1
Rattus norvegicus [22] = test: Percentage of fall in systolic blood pressure (SBP) after dosing at 17 mg/kg (po) at 2 hr in spontaneously hypertensive rats(SHR). NS means not significant; assay type: functional, organism-based; design: dose 17 mg/kg; conditions: Artery; procedure, shortened: as §1
Adrenergic receptor beta [23] = biological target: T1, Adrenergic receptor beta; test: Evaluated for beta-receptor affinity determined in rat brain membrane fraction with [3H]- dihydroalprenolol; assay type: cell membranes
Rattus norvegicus [24] = test: Percentage of fall in systolic blood pressure (SBP) after dosing at 8 mg/kg at 24 hr in spontaneously hypertensive rats(SHR). NS means not significant; assay type: functional, organism-based; design: dose 8 mg/kg; conditions: Artery; procedure, shortened: as §1
Rattus norvegicus [25] = test: Percentage of fall in systolic blood pressure (SBP) after dosing at 8 mg/kg (po) at 7.5 hr in spontaneously hypertensive rats(SHR); assay type: functional, Artery; procedure, shortened: as §1
Rattus norvegicus [26] = test: Percentage of fall in systolic blood pressure (SBP) after dosing at 17 mg/kg (po) at 7.5 hr in spontaneously hypertensive rats(SHR); assay type: functional, Artery; procedure, shortened: as §1
Rattus norvegicus [27] = test: Percentage of fall in systolic blood pressure (SBP) at the following hours after dosing at 8 mg/kg (po) at 5 hr in spontaneously hypertensive rats(SHR); assay type: functional, Artery; procedure, shortened: as §1
Rattus norvegicus [28] = test: Percentage of fall in systolic blood pressure (SBP) after dosing at 8 mg/kg (po) at 2 hr in spontaneously hypertensive rats(SHR). NS means not significant; assay type: functional, organism-based; design: dose 8 mg/kg; conditions: Artery; procedure, shortened: as §1
Rattus norvegicus [29] = test: Percentage of fall in systolic blood pressure (SBP) after dosing at 17 mg/kg (po) at 5 hr in spontaneously hypertensive rats(SHR); assay type: functional, Artery; procedure, shortened: as §1
Rattus norvegicus [30] = test: Percentage of fall in systolic blood pressure (SBP) at the following hours after dosing at 75 mg/kg (po) at 2 hr in spontaneously hypertensive rats(SHR):NS means not significant; assay type: functional, organism-based; design: dose 75 mg/kg; conditions: Artery; procedure, shortened: as §1
Rattus norvegicus [31] = test: Evaluated for the percentage inhibition of the depressor response of isoproterenol (0.25 mg/kg, iv) in spontaneously hypertensive rats at 150 mg/kg peroral dose; NI means no inhibition at 10 mg/kg, iv
Rattus norvegicus [32] = test: Evaluated for the percentage inhibition of the depressor response of isoproterenol (0.25 mg/kg, iv) in spontaneously hypertensive rats at 150 mg/kg peroral dose;NI means no inhibition at 10 mg/kg, iv
Rattus norvegicus [33] = test: Percentage of fall in systolic blood pressure (SBP) at the following hours after dosing at 75 mg/kg (po) at 2 hr in spontaneously hypertensive rats(SHR); assay type: functional, Artery; procedure, shortened: as §1
Rattus norvegicus [34] = test: Percentage of fall in systolic blood pressure (SBP) at the following hours after dosing at 75 mg/kg (po) at 7.5 hr in spontaneously hypertensive rats(SHR) NS means not significant; assay type: functional, organism-based; design: dose 75 mg/kg; conditions: Artery; procedure, shortened: as §1
Rattus norvegicus [35] = species on record: Rattus norvegicus; test: animal or person; conditions: iv, read-out: Inhibition

| Structure (SMILES) | Decrease in SBP (Rattus norvegicus [1]) | Decrease in SBP (Rattus norvegicus [2]) [%] | SBP (Rattus norvegicus [3]) [mmHg] | Decrease in SBP (Rattus norvegicus [5]) | Decrease in SBP (Rattus norvegicus [6]) | Decrease in SBP (Rattus norvegicus [8]) [%] | Decrease in SBP (Rattus norvegicus [9]) [%] | further results |
| --- | --- | --- | --- | --- | --- | --- | --- | --- |
| CCCCNCC(O)COc1ccc2c(=O)c(-c3ccccc3)c(-c3ccccc3)oc2c1 (stereo unspecified) | inactive | 11 | 199 | inactive | inactive |  |  | Ki (Adrenergic receptor beta [4]): > 0.00005 M |
| CCCCCCNCC(O)COc1ccc2c(=O)c(-c3ccccc3)c(-c3ccccc3)oc2c1.Cl (stereo unspecified) | inactive |  | 200 | inactive | inactive |  |  | Decrease in SBP (Rattus norvegicus [7]): inactive |
| O=c1c(-c2ccccc2)c(-c2ccccc2)oc2cc(OCC(O)CNC3CCCCC3)ccc12 (stereo unspecified) |  | 13 | 216 | inactive |  | 16 | 10 |  |
| O=c1c(-c2ccccc2)c(-c2ccccc2)oc2cc(OCC(O)CNC3CC3)ccc12 (stereo unspecified) |  |  |  |  |  |  |  | Decrease in SBP (Rattus norvegicus [10]): inactive; Decrease in SBP (Rattus norvegicus [11]): inactive; Decrease in SBP (Rattus norvegicus [12]): 10%; SBP (Rattus norvegicus [13]): 188 mmHg; Decrease in SBP (Rattus norvegicus [14]): 7%; Decrease in SBP (Rattus norvegicus [15]): 10%; Decrease in SBP (Rattus norvegicus [16]): 18%; Ki (Adrenergic receptor beta [4]): > 0.00005 M; Decrease in SBP (Rattus norvegicus [17]): 23%; inhibition (Rattus norvegicus [18]): inactive; SBP (Rattus norvegicus [19]): 193 mmHg; Decrease in SBP (Rattus norvegicus [20]): inactive |
| CC(C)NCC(O)COc1ccc2c(=O)c(-c3ccccc3)c(-c3ccccc3)oc2c1.Cl (stereo unspecified) |  |  |  |  |  |  |  | Decrease in SBP (Rattus norvegicus [21]): 11%; Decrease in SBP (Rattus norvegicus [22]): inactive; Ki (Adrenergic receptor beta [23]): > 0.00005 M; SBP (Rattus norvegicus [13]): 198 mmHg; Decrease in SBP (Rattus norvegicus [24]): inactive; Decrease in SBP (Rattus norvegicus [25]): 8%; Decrease in SBP (Rattus norvegicus [26]): 20%; Decrease in SBP (Rattus norvegicus [27]): 10%; Decrease in SBP (Rattus norvegicus [28]): inactive; Decrease in SBP (Rattus norvegicus [29]): 14%; inhibition (Rattus norvegicus [18]): inactive; SBP (Rattus norvegicus [19]): 195 mmHg |
| C=CCNCC(O)COc1ccc2c(=O)c(-c3ccccc3)c(-c3ccccc3)oc2c1 (stereo unspecified) |  | 11 | 197 |  |  | 9 | 10 | Decrease in SBP (Rattus norvegicus [30]): inactive; inhibition (Rattus norvegicus [31]): inactive |
| CCCCCNCC(O)COc1ccc2c(=O)c(-c3ccccc3)c(-c3ccccc3)oc2c1 (stereo unspecified) | inactive |  | 191 | inactive | inactive |  |  | Decrease in SBP (Rattus norvegicus [7]): inactive |
| Cl.O=c1c(-c2ccccc2)c(-c2ccccc2)oc2cc(OCC(O)CNC3CCCC3)ccc12 (stereo unspecified) |  | 23 | 200 |  |  | 18 | 23 | inhibition (Rattus norvegicus [32]): inactive; Decrease in SBP (Rattus norvegicus [33]): 10% |
| CC(C)(C)NCC(O)COc1ccc2c(=O)c(-c3ccccc3)c(-c3ccccc3)oc2c1.Cl (stereo unspecified) | inactive |  | 196 | inactive | inactive |  |  | Decrease in SBP (Rattus norvegicus [34]): inactive; Ki (Adrenergic receptor beta [4]): > 0.00005 M |
| CCC(C)NCC(O)COc1ccc2c(=O)c(-c3ccccc3)c(-c3ccccc3)oc2c1 (stereo unspecified) |  | 19 | 210 |  |  | 19 | 18 | Decrease in SBP (Rattus norvegicus [33]): 12%; inhibition (Rattus norvegicus [31]): inactive |
| CCCN(C)CC(O)COc1ccc2c(=O)c(-c3ccccc3)c(-c3ccccc3)oc2c1.O=C(O)/C=C\C(=O)O (stereo unspecified) |  | 10 | 199 |  |  | 18 | 9 | Decrease in SBP (Rattus norvegicus [33]): 7%; inhibition (Rattus norvegicus [31]): inactive |
| CC(C)NCC(O)COc1cccc2ccccc12 (stereo unspecified) [PROPRANOLOL] | inactive |  | 212 | inactive | inactive |  |  | inhibition in vivo at 10 mg/kg (Rattus norvegicus [35]): 100%; Decrease in SBP (Rattus norvegicus [7]): inactive |
